This note sets out measurements from ChEMBL document CHEMBL3817785, “Synthetic sulfoglycolipids targeting the serine-threonine protein kinase Akt” (Bioorg Med Chem, 2016).

The source made the active and inactive calls. The calls are words filed in the database; no cut-off is given here.

The target in assay [1] is T1, RAC-alpha serine/threonine-protein kinase (Homo sapiens, UniProt P31749). Briefly: Inhibition of human Akt1 PH domain using AKTide-2T as substrate at 100 uM by ELISA. A digest of the protocol: (§1)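 Kit ELISA: wells precoated with AKTide-2T; constitutively active human Akt1 (25 m units/well) plus compound in kinase buffer (100 µM final, or 1–250 µM for concentration-response), Mg2+/ATP added. Phospho-substrate detected by HRP anti-phospho-AKTide-2T antibody with TMB, A450.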
A general note: In an ELISA, binding on a coated surface is turned into a signal by an enzyme label.

Assay [2] is described as follows: (§2) Antiproliferative activity against PTEN-deficient human Nim1 cells expressing BRAF V600E mutant assessed as cell growth inhibition after 72 hrs by coulter counter method. Format: functional. A digest of the protocol:
(§3)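 Cells seeded in complete medium in 12-well plates: Nim-1 at 5000 cells/cm² and TPC-1 at 3000 cells/cm², both in DMEM + 10% FBS; K1 at 4000 cells/cm² in DMEM:Ham's F12:MCDB 105 (2:1:1) + 20% serum; 37 °C, 5% CO2. Next day, exposed to increasing concentrations or DMSO (0.5% final) for 72 h. Cells trypsinized and Coulter-counted; survival as % of untreated, duplicates; IC50 = 50% growth inhibition.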

A short description of assay [3]: (§4) Antiproliferative activity against human IGROV1 cells assessed as cell growth inhibition after 24 hrs by coulter counter method. The following applies: IGROV-1, 24 h. The class given is functional, cell-based. The procedure, abridged:
(§5)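 Seeded at 5000 cells/cm² in complete RPMI (10% serum), 37 °C, 5% CO2; next day serum-starved and drug-treated for 24 h, then complete medium restored for a further 48 h. Cells trypsinized and counted by Coulter counter 72 h after treatment start; survival vs untreated; IC50 = concentration inhibiting proliferation by 50%; duplicates, two independent experiments, mean ± SEM.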

The subject of assay [4] is TPC1. Briefly: Antiproliferative activity against human TPC1 cells harboring RET/PTC-1 rearrangement assessed as cell growth inhibition after 72 hrs by coulter counter method. The class given is functional, cell-based. The procedure, abridged:
as §3

Assay [5] can be described thus: (§6) Antiproliferative activity against human K1 cells expressing BRAF V600E/PI3K E542K mutants assessed as cell growth inhibition after 72 hrs by coulter counter method. The class given is functional, cell-based. Particulars: K1, 72 h. The procedure, abridged:
as §3

The target of assay [6] is T1, RAC-alpha serine/threonine-protein kinase. Particulars: 1 uM.
A further assay is filed under the species Homo sapiens. The description is as §2. Format: functional. A digest of the protocol: as §3
In another assay the test system is IGROV-1. The description is as §4. The class given is functional, cell-based. The procedure, abridged:
as §5

Assay [7] addresses RAC-alpha serine/threonine-protein kinase (Mus musculus) (UniProt P31750). Briefly: Inhibition of Akt phosphorylation in mouse NIH/3T3-K-RAS cells at 100 uM pretreated for 1 hr by Western blot analysis. The class given is cell-based. A digest of the protocol: (§7)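 K-ras-transformed NIH 3T3 cells (DMEM, 10% NBCS, 37 °C) plated at 3 x 10⁵ cells/mL, starved 16 h in 0.5% serum, pretreated 1 h with compound at 100 µM or DMSO, then stimulated with 10% serum for 30 min. Lysates (15 µg) on 8% SDS-PAGE, probed for phospho-Akt Ser473, reprobed for total Akt, actin loading control; ECL; densitometry from three experiments.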
Background: A western blot detects proteins with antibodies after separation by electrophoresis.

The target is the same in assay [8]. Briefly: Inhibition of serum-stimulated Akt phosphorylation in mouse NIH/3T3-K-RAS cells at 100 uM pretreated for 1 hr followed by serum addition for 30 mins by Western blot analysis. The class given is cell-based. The procedure, abridged: as §7
Assay [9] relates to K1. The description is as §6. Format: functional, cell-based. A digest of the protocol: as §3
Assay [10] deals with T1, RAC-alpha serine/threonine-protein kinase. Briefly: Inhibition of human Akt1 PH domain using AKTide-2T as substrate by ELISA. The procedure, abridged:
as §1

For assay [11] the target is unchanged. Particulars: IGROV-1, 3 to 10 uM.
The target is the same in assay [12]. Particulars: IGROV-1, 3 to 10 uM. This is another data set of the same source.
Assay [13] shares this target. Particulars: IGROV-1, 3 to 10 uM. The source holds these as a separate data set.
Assay [14] concerns K1. Briefly: Cytotoxicity against human K1 cells expressing BRAF V600E/PI3K E542K mutants assessed as vacuolated and granulated cytoplasm at 50 uM after 72 hrs by coulter counter method. Format: functional, cell-based.
The subject of assay [15] is TPC1. Briefly: Antiproliferative activity against human TPC1 cells harboring RET/PTC-1 rearrangement assessed as cell growth inhibition at 50 uM after 72 hrs by coulter counter method relative to control. Format: functional. The following applies: TPC1, 72 h, read-out: GI. The procedure, abridged: (§8)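 Cells plated in complete medium (TPC-1 3000 cells/cm², DMEM + 10% FBS; K1 4000 cells/cm², DMEM:Ham's F12:MCDB 105 2:1:1 + 20% serum), 37 °C, 5% CO2. Next day exposed to drug or DMSO (0.5% final) for 72 h; trypsinized, Coulter counted; % survival vs untreated; duplicates, two independent experiments, mean ± SEM; Student's two-tailed t test.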

In assay [16] the target is T1, RAC-alpha serine/threonine-protein kinase. Briefly: Inhibition of Akt in human IGROV1 cells assessed as reduction in BAD phosphorylation at Ser136 at 3 uM after 24 hrs by Western blot analysis. Particulars: IGROV-1. The class given is cell-based. A digest of the protocol:
(§9)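 Seeded in complete RPMI; 24 h later serum-starved and exposed to drug or vehicle for 24 h; total protein extracted and immunoblotted for serine-phosphorylated GSK-3α, GSK-3β and BAD.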

Assay [17] has the same target. Briefly: Inhibition of Akt in human IGROV1 cells assessed as reduction in GSK3beta phosphorylation at Ser9 at 3 uM after 24 hrs by Western blot analysis. The class given is cell-based. The following applies: IGROV-1. A digest of the protocol: as §9
Assay [18] in a line: Antiproliferative activity against human K1 cells expressing BRAF V600E/PI3K E542K mutants assessed as cell growth inhibition at 50 uM after 72 hrs by coulter counter method relative to control. Particulars: K1, 72 h, read-out: GI. The class given is functional. A digest of the protocol: as §8
Assay [19] addresses T1, RAC-alpha serine/threonine-protein kinase. Briefly: Inhibition of Akt in human IGROV1 cells assessed as reduction in GSK3alpha phosphorylation at Ser21 at 3 uM after 24 hrs by Western blot analysis. Format: cell-based. Particulars: IGROV-1. A digest of the protocol: as §9

T1 sequence (P31749 whole entry, the tested form may be a part): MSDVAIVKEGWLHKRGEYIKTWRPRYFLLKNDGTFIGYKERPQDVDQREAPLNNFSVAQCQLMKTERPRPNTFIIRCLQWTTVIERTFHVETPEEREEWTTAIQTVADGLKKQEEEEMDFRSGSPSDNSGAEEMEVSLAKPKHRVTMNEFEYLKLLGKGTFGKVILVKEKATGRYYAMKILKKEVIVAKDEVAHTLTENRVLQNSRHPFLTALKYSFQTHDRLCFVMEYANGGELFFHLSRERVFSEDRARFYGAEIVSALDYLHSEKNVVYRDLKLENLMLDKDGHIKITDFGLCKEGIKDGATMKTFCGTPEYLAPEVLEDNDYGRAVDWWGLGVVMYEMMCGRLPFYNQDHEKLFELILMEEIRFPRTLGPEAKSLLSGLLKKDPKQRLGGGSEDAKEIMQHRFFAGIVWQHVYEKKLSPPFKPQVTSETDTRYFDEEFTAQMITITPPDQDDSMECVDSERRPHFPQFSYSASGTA
RAC-alpha serine/threonine-protein kinase (Mus musculus), sequence (P31750 whole entry): as the sequence (P31749 whole entry, the tested form may be a part) above, with S2N, A50S, T100A, K112R, E117T, K389T, G410N, H415D counted along it

In general, inhibition refers to the drop in the measured response relative to a control, in per cent. On to `CO[C@@H]1O[C@H](CS(=O)(=O)O)[C@@H](O)[C@H](O)[C@H]1O`, for which the inhibition in assay [1] worked out at 28%.
By IC50 is commonly meant the point on the concentration scale where inhibition reaches its midpoint. For `O=c1[nH]c2ccccc2n1C1CCN(Cc2ccc(-c3nc4cc5nc[nH]c5cc4nc3-c3ccccc3)cc2)CC1`, the IC50 in assay [2] stood at 3 µM; in assay [3] it was 0.3 µM; in the assay on TPC1 [4] (TPC1, 72 h) it was 11 µM; in [5] it was 10 µM.
Turning to `CCCCCCCCCCCC(=O)OCC(CO)O[C@@H]1O[C@H](CS(=O)(=O)O)[C@@H](O)[C@H](O)[C@H]1O` (some centres not stated), in [1], the inhibition came out at 31%.
Turning to `CN[C@@H]1C[C@H]2O[C@@](C)([C@@H]1OC)n1c3ccccc3c3c4c(c5c6ccccc6n2c5c31)C(=O)NC4`, the inhibition entry in [6] is “Active”.
Take `O=S(=O)(O)C[C@H]1O[C@@H](OC(CO)CO)[C@H](O)[C@@H](O)[C@@H]1O`: the inhibition in assay [1] was 13%.
For the compound `CCCCCCCCO[C@@H]1O[C@H](CS(=O)(=O)O)[C@@H](O)[C@H](O)[C@H]1O`, the “growth inhibition (GI)” value in the assay listed under Homo sapiens, in the assay on IGROV-1, with TPC1 [4] and in the assay with K1 [9] was “inactive” each time. In [1], the inhibition was found to be 14%. In addition, the inhibition entry in assay [7] and in assay [8] was “inactive” in each case.
The compound `CCCCCCCCCCCCCCCCCCOP(=O)([O-])OC1CC[N+](C)(C)CC1` [PERIFOSINE] showed a concentration for half-maximal inhibition (IC50) in assay [10] of 43.3 µM.
In the case of `O=c1[nH]c2ccccc2n1C1CCN(Cc2ccc(-c3nc4cc5[nH]cnc5cc4nc3-c3ccccc3)cc2)CC1`, the inhibition entry in assay [11], in assay [12] and in assay [13] was “Active” in each case. The same compound had an inhibition in [1] of 89%.
As for `CCCCCCCCO[C@@H]1O[C@H](CN)[C@@H](O)[C@H](O)[C@H]1O`, the “growth inhibition (GI)” value in the assay listed under Homo sapiens, in the assay with IGROV-1, in the assay with TPC1 [4] and in the assay on K1 [9] was “inactive” in each case. In assay [1], the inhibition was 6%. Moreover, the inhibition result in assay [7] and in assay [8] was “inactive” in each case.
As to `CCCCCCCCCCCCCCCCCC(=O)OCC(CO)O[C@@H]1O[C@H](CS(=O)(=O)O)[C@@H](O)[C@H](O)[C@H]1O` (some centres not stated), the “growth inhibition (GI)” value in the assay filed under Homo sapiens, in the assay on TPC1 [4] and with K1 [9] was “Dose-dependent effect” in each case. Further, the result in the assay on K1 [14] was Active. For the same compound, the inhibition is 86% in [1], 40% in assay [8] and “Dose-dependent effect” in assay [10]. For the same compound, the IC50 in assay [3] stood at 2 µM; in assay [10], 31.3 µM. The inhibition entry in assay [7], in assay [16], in [17] and in assay [19] was “Active” throughout. The inhibition of growth at 50 µM (in the assay on TPC1 [15]; in assay [18]) was 30% each time.
`CCCCCCCCCCCC(=O)OCC(COC(=O)CCCCCCCCCCC)O[C@@H]1O[C@H](CS(=O)(=O)O)[C@@H](O)[C@H](O)[C@H]1O` had an inhibition in assay [1] of 77%.
The same measure, in the same setting: as for `CCCCCCCCCCCCOS(=O)(=O)[O-].[Na+]`, the entry is “inactive”; as for `CCCCCCCCCCCC(=O)OCC(COC(=O)CCCCCCCCCCC)O[C@@H]1O[C@H](CO)[C@@H](O)[C@H](O)[C@H]1O`, 7%; as for `CCCCCC(=O)OCC(CO)O[C@@H]1O[C@H](CS(=O)(=O)O)[C@@H](O)[C@H](O)[C@H]1O` (some centres not stated), 18%.
On the same count and under the same terms, as for `CCCCCC(=O)OCC(COC(=O)CCCCC)O[C@@H]1O[C@H](CS(=O)(=O)O)[C@@H](O)[C@H](O)[C@H]1O`, the figure is 13%.
